Legend:
T-24 = test: Anticancer activity against human T24 cells assessed as cell doubling measured for 72 hrs by DAPI staining based analysis; format: functional
786-0 = test: Anticancer activity against human 786-0 cells assessed as cell growth inhibition measured after 72 hrs by DAPI staining based analysis; format: functional
Method in brief: (§1)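 Cells were seeded and, after 24 h, DNA content was read as T0. Cells were then exposed to varying drug concentrations for a further 72 h (T72). Fixed cells were DAPI-stained and DNA content measured by automated imaging. T72 values were normalized to T0. GI50 is the concentration giving 50% growth inhibition between T0 and Ymax, obtained by curve fitting.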

Malme-3M = test: Anticancer activity against human Malme-3M cells assessed as cell doubling measured for 72 hrs by DAPI staining based analysis; format: functional
BE(2)-C = test: Anticancer activity against human BE2C cells assessed as cell growth inhibition measured after 72 hrs by DAPI staining based analysis; format: functional; method in brief: as §1
MDA-MB-175-VII = test: Anticancer activity against human MDA-MB-175-VII cells assessed as cell growth inhibition measured after 72 hrs by DAPI staining based analysis; format: functional
HOS = test: Anticancer activity against human HOS cells assessed as cell growth inhibition measured after 72 hrs by DAPI staining based analysis; format: functional
MX1 = test: Antitumor activity against human MX1 cells in xenograft model assessed as difference between median time to endpoint time of treated versus control group at 125 mg/kg; format: functional
SNU-398 = test: Anticancer activity against human SNU-398 cells assessed as cell doubling measured for 72 hrs by DAPI staining based analysis; format: functional
SK-MEL-28 = test: Anticancer activity against human SK-MEL-28 cells assessed as cell doubling measured for 72 hrs by DAPI staining based analysis; format: functional
NCI-H460 [1] = test: Anticancer activity against human NCI-H460 cells assessed as cell doubling measured for 72 hrs by DAPI staining based analysis; format: functional
HMCB cell line = test: Anticancer activity against human HMCB cells assessed as cell doubling measured for 72 hrs by DAPI staining based analysis; format: functional
BPH-1 = test: Anticancer activity against human BPH-1 cells assessed as cell doubling measured for 72 hrs by DAPI staining based analysis; format: functional
MOLT-16 = test: Anticancer activity against human MOLT-16 cells assessed as cell growth inhibition measured after 72 hrs by DAPI staining based analysis; format: functional
[2] = molecular target: Centromere-associated protein E (Homo sapiens, UniProt Q02224, I182L/T183A); test: Binding affinity to human CENP-E I182L/T183A mutant assessed as inhibition constant
Chain of Centromere-associated protein E (Homo sapiens, UniProt Q02224, I182L/T183A) (Q02224 whole entry I182L/T183A): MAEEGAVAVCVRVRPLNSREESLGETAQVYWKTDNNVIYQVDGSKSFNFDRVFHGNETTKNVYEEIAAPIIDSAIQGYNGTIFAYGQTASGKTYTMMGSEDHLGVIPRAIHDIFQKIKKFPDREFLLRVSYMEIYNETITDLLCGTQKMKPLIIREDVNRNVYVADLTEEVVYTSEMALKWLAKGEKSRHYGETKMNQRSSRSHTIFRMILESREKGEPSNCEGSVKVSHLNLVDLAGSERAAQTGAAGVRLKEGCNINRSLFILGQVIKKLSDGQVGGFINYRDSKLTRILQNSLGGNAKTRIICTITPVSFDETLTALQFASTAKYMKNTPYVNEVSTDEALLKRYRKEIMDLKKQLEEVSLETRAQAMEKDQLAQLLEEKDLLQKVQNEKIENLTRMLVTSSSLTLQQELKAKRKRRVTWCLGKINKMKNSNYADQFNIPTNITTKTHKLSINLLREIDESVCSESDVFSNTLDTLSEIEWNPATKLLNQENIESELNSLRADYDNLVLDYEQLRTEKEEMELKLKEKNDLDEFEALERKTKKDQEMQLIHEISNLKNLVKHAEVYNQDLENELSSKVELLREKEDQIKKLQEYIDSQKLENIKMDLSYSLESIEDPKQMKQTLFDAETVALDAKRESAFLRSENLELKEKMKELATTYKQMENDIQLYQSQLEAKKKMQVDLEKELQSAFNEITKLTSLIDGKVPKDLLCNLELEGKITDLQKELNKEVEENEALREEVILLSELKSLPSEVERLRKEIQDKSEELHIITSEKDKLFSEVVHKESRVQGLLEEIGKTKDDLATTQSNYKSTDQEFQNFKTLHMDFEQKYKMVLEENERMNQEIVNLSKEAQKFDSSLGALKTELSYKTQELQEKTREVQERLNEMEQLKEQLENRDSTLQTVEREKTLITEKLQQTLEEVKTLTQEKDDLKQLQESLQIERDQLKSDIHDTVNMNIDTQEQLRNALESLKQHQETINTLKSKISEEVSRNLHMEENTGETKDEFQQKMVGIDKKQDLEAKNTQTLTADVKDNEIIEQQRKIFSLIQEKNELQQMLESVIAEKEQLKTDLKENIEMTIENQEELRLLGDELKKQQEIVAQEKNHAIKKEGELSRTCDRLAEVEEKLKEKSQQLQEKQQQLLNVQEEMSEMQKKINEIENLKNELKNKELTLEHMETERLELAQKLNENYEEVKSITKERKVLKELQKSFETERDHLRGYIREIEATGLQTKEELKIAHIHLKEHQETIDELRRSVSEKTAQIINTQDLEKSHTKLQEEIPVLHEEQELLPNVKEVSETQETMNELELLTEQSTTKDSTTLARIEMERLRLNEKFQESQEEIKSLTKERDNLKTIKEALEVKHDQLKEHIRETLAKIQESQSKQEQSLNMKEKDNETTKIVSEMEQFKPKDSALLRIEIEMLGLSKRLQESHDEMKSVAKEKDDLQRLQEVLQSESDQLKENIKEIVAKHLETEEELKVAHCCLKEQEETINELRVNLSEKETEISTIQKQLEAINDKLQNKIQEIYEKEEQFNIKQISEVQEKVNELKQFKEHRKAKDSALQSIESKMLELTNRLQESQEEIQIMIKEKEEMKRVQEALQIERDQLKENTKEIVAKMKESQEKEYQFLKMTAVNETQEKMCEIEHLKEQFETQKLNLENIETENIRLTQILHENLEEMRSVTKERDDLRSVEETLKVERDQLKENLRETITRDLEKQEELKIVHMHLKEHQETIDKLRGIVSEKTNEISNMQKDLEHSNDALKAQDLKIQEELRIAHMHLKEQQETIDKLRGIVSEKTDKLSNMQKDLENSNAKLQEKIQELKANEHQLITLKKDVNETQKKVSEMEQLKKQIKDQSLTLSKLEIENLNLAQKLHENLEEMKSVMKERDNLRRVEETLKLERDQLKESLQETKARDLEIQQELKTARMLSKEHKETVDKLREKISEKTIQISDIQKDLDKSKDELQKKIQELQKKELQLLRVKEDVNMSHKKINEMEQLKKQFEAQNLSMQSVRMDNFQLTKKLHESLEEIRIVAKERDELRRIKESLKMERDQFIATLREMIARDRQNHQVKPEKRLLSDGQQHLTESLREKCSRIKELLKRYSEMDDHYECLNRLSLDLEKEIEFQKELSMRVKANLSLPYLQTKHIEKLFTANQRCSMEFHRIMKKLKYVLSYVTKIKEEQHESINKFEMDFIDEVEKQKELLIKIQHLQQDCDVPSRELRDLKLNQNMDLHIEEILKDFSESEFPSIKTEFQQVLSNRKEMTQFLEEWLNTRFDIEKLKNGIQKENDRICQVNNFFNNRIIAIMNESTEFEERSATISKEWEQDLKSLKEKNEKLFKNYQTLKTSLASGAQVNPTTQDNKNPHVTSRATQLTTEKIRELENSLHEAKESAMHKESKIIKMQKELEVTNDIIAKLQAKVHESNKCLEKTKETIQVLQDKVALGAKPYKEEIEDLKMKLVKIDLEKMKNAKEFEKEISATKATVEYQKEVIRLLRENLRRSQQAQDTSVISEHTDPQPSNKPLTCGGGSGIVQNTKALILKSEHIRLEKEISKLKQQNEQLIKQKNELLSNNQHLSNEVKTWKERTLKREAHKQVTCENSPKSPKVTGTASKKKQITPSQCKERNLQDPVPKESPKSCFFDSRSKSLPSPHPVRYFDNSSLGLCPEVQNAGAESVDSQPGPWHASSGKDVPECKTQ

[3] = Anticancer activity against human UM-SCC-12 cells assessed as cell growth inhibition measured after 72 hrs by DAPI staining based analysis; format: functional
[4] = molecular target: Centromere-associated protein E (Mus musculus, UniProt Q6RT24); test: Binding affinity to wild-type mouse CENP-E assessed as inhibition constant
Chain of Centromere-associated protein E (Mus musculus, UniProt Q6RT24) (Q6RT24 whole entry): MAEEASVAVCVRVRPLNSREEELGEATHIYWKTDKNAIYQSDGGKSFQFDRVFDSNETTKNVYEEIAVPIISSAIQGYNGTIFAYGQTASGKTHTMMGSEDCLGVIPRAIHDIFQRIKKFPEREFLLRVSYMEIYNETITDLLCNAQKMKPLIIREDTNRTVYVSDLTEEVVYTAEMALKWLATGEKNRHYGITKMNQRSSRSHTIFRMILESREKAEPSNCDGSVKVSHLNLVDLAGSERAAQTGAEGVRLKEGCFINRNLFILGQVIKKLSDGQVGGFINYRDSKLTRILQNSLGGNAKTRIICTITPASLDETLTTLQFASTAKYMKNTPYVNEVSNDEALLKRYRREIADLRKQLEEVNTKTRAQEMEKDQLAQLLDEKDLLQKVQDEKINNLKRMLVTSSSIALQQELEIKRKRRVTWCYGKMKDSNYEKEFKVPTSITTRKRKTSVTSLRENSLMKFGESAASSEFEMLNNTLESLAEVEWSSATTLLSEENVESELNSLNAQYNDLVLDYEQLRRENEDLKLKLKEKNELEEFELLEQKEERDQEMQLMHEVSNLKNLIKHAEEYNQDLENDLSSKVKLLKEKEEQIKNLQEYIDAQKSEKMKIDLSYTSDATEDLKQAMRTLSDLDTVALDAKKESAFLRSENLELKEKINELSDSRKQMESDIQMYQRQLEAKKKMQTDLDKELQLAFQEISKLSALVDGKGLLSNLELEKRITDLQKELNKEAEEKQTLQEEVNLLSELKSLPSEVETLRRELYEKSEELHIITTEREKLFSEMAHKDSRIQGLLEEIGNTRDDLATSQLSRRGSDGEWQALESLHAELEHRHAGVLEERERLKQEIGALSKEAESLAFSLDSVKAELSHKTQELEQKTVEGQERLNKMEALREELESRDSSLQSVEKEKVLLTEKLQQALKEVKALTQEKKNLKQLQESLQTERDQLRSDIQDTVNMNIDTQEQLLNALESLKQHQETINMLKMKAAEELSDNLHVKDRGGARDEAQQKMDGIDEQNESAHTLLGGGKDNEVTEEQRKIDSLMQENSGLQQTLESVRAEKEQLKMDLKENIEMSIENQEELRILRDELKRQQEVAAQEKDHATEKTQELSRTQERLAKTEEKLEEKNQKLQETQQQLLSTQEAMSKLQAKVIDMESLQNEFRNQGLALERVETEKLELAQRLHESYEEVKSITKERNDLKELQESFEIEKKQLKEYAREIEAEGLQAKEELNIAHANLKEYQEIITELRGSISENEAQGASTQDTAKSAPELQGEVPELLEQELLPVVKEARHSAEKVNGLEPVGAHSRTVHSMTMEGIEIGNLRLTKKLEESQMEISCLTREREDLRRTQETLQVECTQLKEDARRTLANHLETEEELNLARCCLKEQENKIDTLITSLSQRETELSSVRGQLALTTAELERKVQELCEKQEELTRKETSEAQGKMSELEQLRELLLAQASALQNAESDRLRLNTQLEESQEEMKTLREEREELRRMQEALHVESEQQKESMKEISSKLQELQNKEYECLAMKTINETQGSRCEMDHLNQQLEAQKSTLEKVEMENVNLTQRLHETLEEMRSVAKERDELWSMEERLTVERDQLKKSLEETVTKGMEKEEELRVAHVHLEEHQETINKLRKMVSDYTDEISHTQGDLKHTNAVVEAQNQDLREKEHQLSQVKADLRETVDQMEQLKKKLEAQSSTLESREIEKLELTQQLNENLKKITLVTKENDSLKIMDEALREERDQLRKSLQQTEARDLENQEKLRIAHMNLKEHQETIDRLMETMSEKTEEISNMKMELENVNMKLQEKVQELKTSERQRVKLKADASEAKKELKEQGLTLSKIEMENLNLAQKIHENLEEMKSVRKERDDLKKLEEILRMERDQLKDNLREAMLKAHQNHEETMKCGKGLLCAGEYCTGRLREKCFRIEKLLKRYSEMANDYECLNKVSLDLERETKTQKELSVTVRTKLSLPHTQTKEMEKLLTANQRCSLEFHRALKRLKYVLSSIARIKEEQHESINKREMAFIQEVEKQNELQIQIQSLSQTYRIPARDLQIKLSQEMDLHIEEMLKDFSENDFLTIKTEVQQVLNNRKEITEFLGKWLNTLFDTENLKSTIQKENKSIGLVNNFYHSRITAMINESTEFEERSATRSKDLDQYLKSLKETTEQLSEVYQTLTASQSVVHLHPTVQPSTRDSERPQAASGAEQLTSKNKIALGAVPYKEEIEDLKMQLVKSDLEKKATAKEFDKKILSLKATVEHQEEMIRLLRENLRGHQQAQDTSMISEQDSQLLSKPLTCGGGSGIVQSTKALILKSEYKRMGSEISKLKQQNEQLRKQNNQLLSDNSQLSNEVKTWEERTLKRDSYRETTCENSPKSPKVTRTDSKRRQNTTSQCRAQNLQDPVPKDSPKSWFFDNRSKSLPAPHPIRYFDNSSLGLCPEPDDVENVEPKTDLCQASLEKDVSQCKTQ

NCI-H460 [5] = test: Anticancer activity against human NCI-H460 cells assessed as cell growth inhibition measured after 72 hrs by DAPI staining based analysis; format: functional
SK-N-DZ = test: Anticancer activity against human SK-N-DZ cells assessed as cell doubling measured for 72 hrs by DAPI staining based analysis; format: functional
NCI-H358 = test: Anticancer activity against human NCI-H358 cells assessed as cell growth inhibition measured after 72 hrs by DAPI staining based analysis; format: functional
CAKI-2 = test: Anticancer activity against human CAKI-2 cells assessed as cell growth inhibition measured after 72 hrs by DAPI staining based analysis; format: functional
Method in brief: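 Cells were seeded, and DNA content at 24 h after seeding (T0) was read by imaging of fixed, DAPI-stained cells. Cells were then exposed to a range of drug concentrations for a further 72 h (T72) and DNA content was read again. T72 values were normalized to T0, and GI50 was taken from curve fits as the concentration giving 50% growth inhibition relative to T0 and Ymax.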

[6] = Anticancer activity against human BC-2 cells assessed as cell doubling measured for 72 hrs by DAPI staining based analysis; format: functional
Detroit 562 = test: Anticancer activity against human Detroit 562 cells assessed as cell doubling measured for 72 hrs by DAPI staining based analysis; format: functional
SW756 = test: Anticancer activity against human SW756 cells assessed as cell doubling measured for 72 hrs by DAPI staining based analysis; format: functional
SF-295 = test: Anticancer activity against human SF-295 cells assessed as cell growth inhibition measured after 72 hrs by DAPI staining based analysis; format: functional
SK-LMS-1 = test: Anticancer activity against human SK-LMS-1 cells assessed as cell doubling measured for 72 hrs by DAPI staining based analysis; format: functional
AGS = test: Anticancer activity against human AGS cells assessed as cell growth inhibition measured after 72 hrs by DAPI staining based analysis; format: functional; method in brief: as §1
SCC-9 = test: Anticancer activity against human SCC-9 cells assessed as cell growth inhibition measured after 72 hrs by DAPI staining based analysis; format: functional
SW1990 = test: Anticancer activity against human SW1990 cells assessed as cell doubling measured for 72 hrs by DAPI staining based analysis; format: functional
HuT78 = test: Anticancer activity against human HuT78 cells assessed as cell doubling measured for 72 hrs by DAPI staining based analysis; format: functional
A-427 = test: Anticancer activity against human A-427 cells assessed as cell growth inhibition measured after 72 hrs by DAPI staining based analysis; format: functional; method in brief: as §1
SNU-423 = test: Anticancer activity against human SNU-423 cells assessed as cell growth inhibition measured after 72 hrs by DAPI staining based analysis; format: functional
MCF7 = test: Antitumor activity against human MCF7 cells in xenograft model assessed as difference between median time to endpoint time of treated versus control group at 62.5 mg/kg; format: functional
MDA-MB-453 = test: Anticancer activity against human MDA-MB-453 cells assessed as cell doubling measured for 72 hrs by DAPI staining based analysis; format: functional
OV-90 = test: Anticancer activity against human OV-90 cells assessed as cell growth inhibition measured after 72 hrs by DAPI staining based analysis; format: functional
COLO-320-HSR = test: Anticancer activity against human COLO 320HSR cells assessed as cell doubling measured for 72 hrs by DAPI staining based analysis; format: functional
NCI-H2122 = test: Anticancer activity against human NCI-H2122 cells assessed as cell doubling measured for 72 hrs by DAPI staining based analysis; format: functional
[7] = Anticancer activity against human KPL-1 cells assessed as cell doubling measured for 72 hrs by DAPI staining based analysis; format: functional
NCI-H596 = test: Anticancer activity against human NCI-H596 cells assessed as cell doubling measured for 72 hrs by DAPI staining based analysis; format: functional
SF-268 = test: Anticancer activity against human SF-268 cells assessed as cell doubling measured for 72 hrs by DAPI staining based analysis; format: functional
DoTc2-4510 = test: Anticancer activity against human DoTc2-4510 cells assessed as cell growth inhibition measured after 72 hrs by DAPI staining based analysis; format: functional
Method in brief: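 Cells seeded, DAPI-stained DNA content of fixed cells read by imaging 24 h after seeding (T0), and again after a further 72 h exposure to a range of drug concentrations (T72). T72 values were normalized to T0. Curve fits gave the concentration producing 50% growth inhibition relative to T0 and Ymax (GI50).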

GI50 (786-0): 45 nM | GI50 (MDA-MB-175-VII): 23 nM | GI50 (MOLT-16): 47 nM | Ki [2]: 61 nM | Ki [4]: 67 nM | GI50 (NCI-H460 [5]): 29 nM | GI50 (NCI-H358): 18 nM | GI50 (AGS): 29 nM | GI50 (SNU-423): 34 nM
Structure (SMILES): CC(C)Oc1ccc(C(=O)N[C@H](CNC(=O)CN(C)C)Cc2ccc(-c3cn4cccc([C@H](C)O)c4n3)cc2)cc1Cl [GSK-923295A]
Activity (T-24): 1.57 | Activity (Malme-3M): 1.18 | GI50 (BE(2)-C): 93 nM | GI50 (HOS): 27 nM | Time (MX1): 6.9 days | Activity (SNU-398): 2.53 | Activity (SK-MEL-28): 2.43 | Activity (NCI-H460 [1]): 3.86 | Activity (HMCB cell line): 2.92 | Activity (BPH-1): 2.08 | GI50 [3]: 33 nM | Activity (SK-N-DZ): 1.81 | GI50 (CAKI-2): 25 nM | Activity [6]: 1.94 | Activity (Detroit 562): 2.52 | Activity (SW756): 2.36 | GI50 (SF-295): 35 nM | Activity (SK-LMS-1): 2.84 | GI50 (SCC-9): 24 nM | Activity (SW1990): 1.88 | Activity (HuT78): 2.89 | GI50 (A-427): 97 nM | Time (MCF7): 5.4 days | Activity (MDA-MB-453): 2.26 | GI50 (OV-90): 61 nM | Activity (COLO-320-HSR): 3.25 | Activity (NCI-H2122): 2.82 | Activity [7]: 2.47 | Activity (NCI-H596): 1.31 | Activity (SF-268): 2.13 | GI50 (DoTc2-4510): 33 nM
